Measurements from ChEMBL document CHEMBL1141070, “Synthesis and biological activity of flurbiprofen analogues as selective inhibitors of beta-amyloid(1)(-)(42) secretion” (J Med Chem, 2005).
pIC50: −log10 of the molar value.

How the values were obtained:
Cytochrome P450 2C9 [1] = biological target: T1, Cytochrome P450 2C9 (Homo sapiens, UniProt P11712); experiment: Interaction with human cytochrome P450 isoform 2C9 expressed in baculovirus-insect cells; type: ADME
Method in brief: (§1)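 Microsomes from baculovirus-insect cells expressing human CYP1A2, 2C9, 2C19, 2D6 or 3A4. Compound serially diluted with an NADPH-regenerating mix (16.3 μM NADP+, 0.83 mM glucose-6-phosphate, 0.83 mM MgCl2, 0.4 U/mL G6PDH). Pre-warmed 10 min at 37 °C, then isoform-specific substrate added in 0.35 M potassium phosphate pH 7.4. Fluorometric read-out; IC50 by nonlinear regression.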

[2] = Area under curve after administration to rats at a dose of 2.5 mg/kg orally; type: ADME, organism-based; set-up: dose 2.5 mg/kg, route oral; conditions: rat, in vivo, po
[3] = Area under curve after administration to rats at a dose of 0.5 mg/kg intravenously; type: ADME, organism-based; set-up: dose 0.5 mg/kg, route intravenous; conditions: rat, in vivo, iv
Cytochrome P450 2C19 = Cytochrome P450 2C19 (Homo sapiens, UniProt P33261); experiment: Interaction with human cytochrome P450 isoform 2C19 expressed in baculovirus-insect cells; type: ADME; method in brief: as §1
Chain of Cytochrome P450 2C19 (P33261 whole entry, canonical isoform): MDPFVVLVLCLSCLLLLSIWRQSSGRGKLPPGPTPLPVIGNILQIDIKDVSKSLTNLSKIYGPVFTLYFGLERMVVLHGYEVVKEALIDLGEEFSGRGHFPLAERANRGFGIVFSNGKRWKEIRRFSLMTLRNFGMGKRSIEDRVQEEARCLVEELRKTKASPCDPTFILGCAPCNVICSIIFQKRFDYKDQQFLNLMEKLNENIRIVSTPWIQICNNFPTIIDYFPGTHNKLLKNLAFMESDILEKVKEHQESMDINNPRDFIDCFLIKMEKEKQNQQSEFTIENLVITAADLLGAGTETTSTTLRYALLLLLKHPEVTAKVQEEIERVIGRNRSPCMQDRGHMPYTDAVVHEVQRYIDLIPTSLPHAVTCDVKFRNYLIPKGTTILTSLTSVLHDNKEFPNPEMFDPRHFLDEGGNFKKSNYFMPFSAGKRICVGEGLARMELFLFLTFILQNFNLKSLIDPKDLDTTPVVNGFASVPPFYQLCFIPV

[4] = biological target: T2, Amyloid-beta precursor protein (Homo sapiens, UniProt P05067); experiment: Inhibitory concentration against beta-amyloid-42 (Abeta42) secretion was evaluated in human neuroglioma cells (H4-APP695NL); type: functional, cell-based
Method in brief: (§2)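 H4-APP695NL human neuroglioma cells (APP695 Swedish K595N/M596L) seeded at 2 × 10^5/well and grown 24 h to confluence. Increasing compound concentrations added overnight; DMSO 1% as vehicle. Supernatant Aβ42 or Aβ40 measured by electrochemiluminescence immunoassay: biotinylated 4G8 plus C-terminus-specific rabbit antibodies, captured on streptavidin beads.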
Target sequence in this assay (P05067 18-770 limits assumed): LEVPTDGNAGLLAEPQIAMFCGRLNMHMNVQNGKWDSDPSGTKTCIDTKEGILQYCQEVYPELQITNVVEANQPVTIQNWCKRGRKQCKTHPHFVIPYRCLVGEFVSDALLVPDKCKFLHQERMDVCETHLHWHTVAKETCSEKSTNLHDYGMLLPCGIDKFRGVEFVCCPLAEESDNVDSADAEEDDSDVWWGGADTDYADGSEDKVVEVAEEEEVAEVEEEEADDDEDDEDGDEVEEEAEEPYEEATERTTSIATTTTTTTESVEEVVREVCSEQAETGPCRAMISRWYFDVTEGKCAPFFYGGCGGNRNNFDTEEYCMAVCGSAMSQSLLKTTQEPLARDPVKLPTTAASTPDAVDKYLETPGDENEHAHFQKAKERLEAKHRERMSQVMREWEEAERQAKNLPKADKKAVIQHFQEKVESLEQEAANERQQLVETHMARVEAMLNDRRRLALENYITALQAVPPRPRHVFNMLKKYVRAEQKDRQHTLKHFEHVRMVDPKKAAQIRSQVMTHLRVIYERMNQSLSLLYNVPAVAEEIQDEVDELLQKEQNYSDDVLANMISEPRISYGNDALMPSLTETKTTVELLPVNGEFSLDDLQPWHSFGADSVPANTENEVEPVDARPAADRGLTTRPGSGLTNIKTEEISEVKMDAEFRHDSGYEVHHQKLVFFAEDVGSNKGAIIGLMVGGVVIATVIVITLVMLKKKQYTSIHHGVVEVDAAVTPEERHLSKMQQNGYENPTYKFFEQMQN

[5] = Maximal concentration in rats after 0.5 mg/kg intravenous dose; type: ADME, organism-based; set-up: dose 0.5 mg/kg, route intravenous; conditions: rat, in vivo
[6] = biological target: T3, Prostaglandin G/H synthase 1 (Rattus norvegicus) (UniProt Q63921); experiment: Percent inhibition against cyclooxygenase-1 at 100 uM in rat blood
T3 sequence (whole entry): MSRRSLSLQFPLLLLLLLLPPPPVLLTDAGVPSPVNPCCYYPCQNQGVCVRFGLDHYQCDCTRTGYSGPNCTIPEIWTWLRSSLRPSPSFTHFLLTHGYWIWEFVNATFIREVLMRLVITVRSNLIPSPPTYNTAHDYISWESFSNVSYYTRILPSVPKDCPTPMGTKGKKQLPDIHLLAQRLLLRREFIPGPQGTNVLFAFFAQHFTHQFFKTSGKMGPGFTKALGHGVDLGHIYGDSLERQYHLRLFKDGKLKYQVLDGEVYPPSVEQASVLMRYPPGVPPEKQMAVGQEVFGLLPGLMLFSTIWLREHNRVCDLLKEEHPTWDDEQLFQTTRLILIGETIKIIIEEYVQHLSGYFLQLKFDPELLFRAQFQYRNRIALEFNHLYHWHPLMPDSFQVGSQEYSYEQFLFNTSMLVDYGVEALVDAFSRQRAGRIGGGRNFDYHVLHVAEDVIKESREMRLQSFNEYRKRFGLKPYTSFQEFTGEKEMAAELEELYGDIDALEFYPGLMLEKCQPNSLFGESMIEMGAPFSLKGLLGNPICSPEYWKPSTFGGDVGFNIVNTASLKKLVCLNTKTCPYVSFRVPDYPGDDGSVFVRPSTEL
Method in brief: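 Fresh rat whole blood preincubated 1 h at 37 °C with compound (100 μM) or DMSO (0.3% final). Stimulated 30 min with A23187 calcium ionophore; plasma thromboxane B2 measured by radioimmunoassay.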

[7] = Elimination phase half-life after administration to rats at a dose of 2.5 mg/kg orally; type: ADME, organism-based; set-up: dose 2.5 mg/kg, route oral; conditions: rat, in vivo, po
[8] = Maximal concentration in rats after 2.5 mg/kg oral dose; type: ADME, organism-based; set-up: dose 2.5 mg/kg, route oral; conditions: rat, in vivo
Caco-2 = experiment: Permeability in the Caco-2 cell; high absorption; type: ADME, cell-based; conditions: human
Method in brief: (§3)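 Caco-2 monolayers on polycarbonate Transwell inserts, 2 h at 37 °C. Apical and basolateral solutions analysed by LC-MS/MS (SRM). Papp = Cb·Vb/(C0·A·t).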

[9] = biological target: T2, Amyloid-beta precursor protein; conditions: at 100 µM
Target sequence in this assay (P05067 whole entry): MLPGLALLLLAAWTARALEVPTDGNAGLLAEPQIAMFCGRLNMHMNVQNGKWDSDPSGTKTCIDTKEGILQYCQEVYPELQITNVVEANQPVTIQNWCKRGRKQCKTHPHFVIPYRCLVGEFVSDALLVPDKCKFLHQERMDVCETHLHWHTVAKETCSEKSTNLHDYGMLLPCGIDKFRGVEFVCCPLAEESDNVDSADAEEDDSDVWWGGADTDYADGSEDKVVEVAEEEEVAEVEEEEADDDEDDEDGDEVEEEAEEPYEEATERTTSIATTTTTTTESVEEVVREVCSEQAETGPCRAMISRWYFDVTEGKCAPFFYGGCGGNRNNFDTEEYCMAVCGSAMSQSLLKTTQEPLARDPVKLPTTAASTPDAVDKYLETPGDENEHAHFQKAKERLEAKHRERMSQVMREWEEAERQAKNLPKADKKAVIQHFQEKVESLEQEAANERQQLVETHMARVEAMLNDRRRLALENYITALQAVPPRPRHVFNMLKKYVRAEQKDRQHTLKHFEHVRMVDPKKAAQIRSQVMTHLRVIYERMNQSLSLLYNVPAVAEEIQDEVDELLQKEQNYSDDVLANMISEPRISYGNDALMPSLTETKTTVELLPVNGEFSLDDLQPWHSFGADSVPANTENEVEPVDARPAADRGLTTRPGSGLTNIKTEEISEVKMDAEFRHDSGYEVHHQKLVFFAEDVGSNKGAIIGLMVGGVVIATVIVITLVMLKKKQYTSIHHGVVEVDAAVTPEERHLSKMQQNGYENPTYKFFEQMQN

[10] = In vivo steady state metabolic clearance of the compound; conditions: rat
[11] = Total body clearance after administration to rats at a dose of 0.5 mg/kg intravenously; conditions: rat, in vivo, iv
[12] = Absolute oral bioavailability after administration to rats at a dose of 2.5 mg/kg orally; conditions: rat, in vivo
[13] = Intestinal drug absorption was estimated in vitro using human colon adenocarcinoma (Caco-2) cell monolayers; type: ADME; method in brief: as §3
[14] = biological target: T2, Amyloid-beta precursor protein; experiment: Concentration required to inhibit A beta 40 peptide; method in brief: as §2
Target sequence in this assay (P05067 whole entry): as above

Cytochrome P450 2C9 [15] = biological target: T1, Cytochrome P450 2C9; experiment: Interaction with human cytochrome P450 isoform 2C9 expressed in baculovirus-insect cells; Activation was observed due to interference in assay; type: ADME; method in brief: as §1
Cytochrome P450 3A4 [16] = biological target: T4, Cytochrome P450 3A4 (Homo sapiens, UniProt P08684); experiment: Inhibition of cytochrome P450 3A4 at 100 uM; activation observed; type: ADME
T4 sequence (P08684 whole entry, canonical isoform): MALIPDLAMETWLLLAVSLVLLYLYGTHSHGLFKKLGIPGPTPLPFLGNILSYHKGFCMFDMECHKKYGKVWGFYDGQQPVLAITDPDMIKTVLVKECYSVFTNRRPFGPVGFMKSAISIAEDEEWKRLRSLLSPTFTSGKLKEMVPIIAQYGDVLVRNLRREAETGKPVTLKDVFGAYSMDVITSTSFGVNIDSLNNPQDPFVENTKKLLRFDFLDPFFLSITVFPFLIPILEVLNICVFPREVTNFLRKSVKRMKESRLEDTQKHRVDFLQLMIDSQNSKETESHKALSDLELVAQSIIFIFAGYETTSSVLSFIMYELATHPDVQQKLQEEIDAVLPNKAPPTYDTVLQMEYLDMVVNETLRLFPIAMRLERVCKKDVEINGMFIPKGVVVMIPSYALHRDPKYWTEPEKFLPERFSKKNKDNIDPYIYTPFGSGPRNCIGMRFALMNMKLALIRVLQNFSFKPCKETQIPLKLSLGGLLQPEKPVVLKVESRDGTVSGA
Method in brief: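 Supersome microsomes from baculovirus-insect cells expressing human CYP1A2, 2C9, 2C19, 2D6 or 3A4 were used with isoform-specific fluorogenic substrates. Compounds were serially diluted with an NADP⁺/glucose-6-phosphate regenerating system in 0.35 M potassium phosphate, pH 7.4. Plates were prewarmed 10 min at 37 °C, reactions stopped with acetonitrile/Tris, and fluorescence read. IC50 was obtained by nonlinear regression.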

Cytochrome P450 2C9 [17] = biological target: T1, Cytochrome P450 2C9; experiment: Interaction with human cytochrome P450 isoform 2C9 expressed in baculovirus-insect cells at 100 uM; type: ADME; method in brief: as §1
[18] = biological target: T2, Amyloid-beta precursor protein; experiment: Concentration required to inhibit A beta 40 peptide 100 uM
Target sequence in this assay (P05067 whole entry): as the sequence (P05067 whole entry) above

Cytochrome P450 1A2 = biological target: T5, Cytochrome P450 1A2 (Homo sapiens, UniProt P05177); experiment: Interaction with human cytochrome P450 isoform 1A2 expressed in baculovirus-insect cells; type: ADME; method in brief: as §1
T5 sequence (P05177 whole entry): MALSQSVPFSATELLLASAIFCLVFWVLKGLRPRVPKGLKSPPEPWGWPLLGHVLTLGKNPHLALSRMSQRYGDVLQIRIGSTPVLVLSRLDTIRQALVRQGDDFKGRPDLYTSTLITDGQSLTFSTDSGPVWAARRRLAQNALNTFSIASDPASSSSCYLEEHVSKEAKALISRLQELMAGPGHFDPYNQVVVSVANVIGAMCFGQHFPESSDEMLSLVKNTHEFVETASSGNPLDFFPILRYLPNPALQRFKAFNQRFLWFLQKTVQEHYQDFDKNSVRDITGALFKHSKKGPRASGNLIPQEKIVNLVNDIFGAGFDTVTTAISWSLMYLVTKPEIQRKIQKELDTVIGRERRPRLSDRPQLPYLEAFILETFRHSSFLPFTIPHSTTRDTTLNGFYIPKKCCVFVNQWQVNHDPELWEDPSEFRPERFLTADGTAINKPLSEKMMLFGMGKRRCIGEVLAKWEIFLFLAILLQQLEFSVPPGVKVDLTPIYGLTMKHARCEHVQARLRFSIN

Cytochrome P450 3A4 [19] = biological target: T4, Cytochrome P450 3A4; experiment: Interaction with human cytochrome P450 isoform 3A4 expressed in baculovirus-insect cells; type: ADME; method in brief: as §1
[20] = Concentration ratio in cerebrospinal fluid and plasma; LLOQ = lower limit of quantitation; conditions: rat

T1 sequence (P11712 whole entry, canonical isoform): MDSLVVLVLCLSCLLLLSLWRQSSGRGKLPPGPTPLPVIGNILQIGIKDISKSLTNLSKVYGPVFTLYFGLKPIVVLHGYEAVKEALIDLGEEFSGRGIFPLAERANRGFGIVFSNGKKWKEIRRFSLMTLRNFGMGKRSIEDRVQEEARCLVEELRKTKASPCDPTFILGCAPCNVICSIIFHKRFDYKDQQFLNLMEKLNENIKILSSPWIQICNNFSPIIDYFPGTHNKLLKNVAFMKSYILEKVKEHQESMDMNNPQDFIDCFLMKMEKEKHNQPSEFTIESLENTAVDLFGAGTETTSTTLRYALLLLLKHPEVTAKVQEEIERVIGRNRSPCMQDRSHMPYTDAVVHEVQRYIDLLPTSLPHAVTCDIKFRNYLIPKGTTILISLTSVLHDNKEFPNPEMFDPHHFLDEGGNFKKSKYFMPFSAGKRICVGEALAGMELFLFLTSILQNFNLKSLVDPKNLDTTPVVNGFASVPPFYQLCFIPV

O=C(O)C1(c2ccc(-c3ccc(Cl)c(Cl)c3)c(F)c2)CC1
pIC50 (Cytochrome P450 2C9 [1]): 4.42 | AUC [2]: 435 µg/h/mL | AUC [3]: 173 µg/h/mL | pIC50 (Cytochrome P450 2C19): 4.60 | pIC50 [4]: 4.39 | Cmax [5]: 6100 ng/mL | inhibition [6]: < 1% | T1/2 [7]: 20.7 h | half-life [7]: 20.7 h | Cmax [8]: 16200 ng/mL | Absorption (Caco-2): High | inhibition [9]: 79% | Clearance [10]: 1.5 mL/h | Clearance [11]: 2.9 mL/h/kg | bioavailability [12]: 50.2%

CC(C(=O)O)c1ccc(-c2cc(Cl)cc(Cl)c2)c(F)c1 (stereo not drawn)
pIC50 [4]: 4.11 | Papp [13]: > 5 ×10⁻⁶ cm/s | pIC50 [14]: 4.03 | inhibition [6]: 65% | Activation (Cytochrome P450 2C9 [15]): > 50% | inhibition [9]: 75%

O=C(O)C1(c2ccc(-c3ccc(C4CCCCC4)cc3)c(F)c2)CC1
pIC50 (Cytochrome P450 3A4 [16]): 4.23 | inhibition [6]: 12% | inhibition [9]: 60%

CC(C(=O)O)c1ccc(-c2csc3ccccc23)c(F)c1 (stereo not drawn)
pIC50 [4]: 4.08 | Papp [13]: > 5 ×10⁻⁶ cm/s | inhibition [6]: 68% | Activation (Cytochrome P450 2C9 [17]): > 50% | inhibition [9]: 96%

CC(C(=O)O)c1ccc(-c2ccc(OC3CCCCC3)cc2)c(F)c1 (stereo not drawn)
pIC50 [4]: 4.39 | Papp [13]: > 5 ×10⁻⁶ cm/s | inhibition [18]: 25% | inhibition [6]: 20% | Inhibition (Cytochrome P450 1A2): > 50% | Inhibition (Cytochrome P450 3A4 [19]): > 50% | inhibition [9]: 76% | Clearance [10]: 148 mL/h | Ratio [20]: Below LLOQ
